# Reference: ChEMBL document CHEMBL1671683, “Activity of linezolid in an in vitro pharmacokinetic-pharmacodynamic model using different dosages and Staphylococcus aureus and Enterococcus faecalis strains with and without a hypermutator phenotype” (Antimicrob Agents Chemother, 2010)
# Columns and labels:
# [1] = Residual concentration at the end of the administration interval in two-compartment pharmacokinetic/pharmacodynamic model at 600 mg, bid administered as 0.5 hr infusion over 24 hrs; assay type: ADME; details: in vivo, iv
# [2] = Tmax in two-compartment pharmacokinetic/pharmacodynamic model at 200 mg, bid administered as 0.5 hrs infusion; assay type: ADME, organism-based; details: iv
# In short: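 Two-compartment in vitro hollow-fibre model in cation-adjusted, protein-free Mueller-Hinton broth at 37°C. Human total-plasma linezolid profile simulated as 0.5-h infusion every 12 h for 48 h, computer-controlled syringe pump into central compartment. […] Peripheral samples assayed by validated HPLC-UV (quantification limit 0.39 μg/ml). Tmax read directly from concentration-time profiles. Run in duplicate.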
# Enterococcus faecalis [3] = experiment: Bactericidal activity against 14 hrs peripheral compartment culture samples of Enterococcus faecalis Ef1497 in two-compartment pharmacokinetic/pharmacodynamic model assessed as effect on bacterial count at 800 mg, bid administered as 0.5 hr infusion; assay type: functional
# In short: (§1)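 An 18-h culture concentrated 50-fold was injected into the peripheral compartment 3 h pre-sampling (~10^8 CFU/ml E. faecalis, 10^9 S. aureus). Counts came from dilution plating (detection limit 2–3 log10 CFU/ml), expressed as Δlog CFU/ml from treatment start. Run in duplicate.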
# [4] = AUC in two-compartment pharmacokinetic/pharmacodynamic model at 600 mg, bid administered as 0.5 hrs infusion; assay type: ADME; details: iv
# in vitro [5] = details: two-compartment pharmacokinetic/pharmacodynamic model, iv, 200 mg
# Enterococcus faecalis [6] = experiment: Bactericidal activity against 1 hr peripheral compartment culture samples of Enterococcus faecalis Ef1497 MutM3 in two-compartment pharmacokinetic/pharmacodynamic model assessed as effect on bacterial count at 200 mg, bid administered as 0.5 hr infusion; assay type: functional
# In short: (§2)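 Two-compartment hollow-fibre model in cation-adjusted, protein-free MH broth, 37°C. Linezolid given as simulated 0.5-h infusion twice daily. Inoculum grown 18 h, concentrated 50-fold and placed in the peripheral compartment 3 h before t0. Peripheral samples at set times counted by dilution plating. First 10-fold dilution not plated, limiting detection to 2–3 log10 CFU/ml. Δlog CFU/ml taken from t0 count. Duplicates.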
# in vivo = details: iv, 600 mg
# Enterococcus faecalis [7] = experiment: Bactericidal activity against 14 hrs peripheral compartment culture samples of Enterococcus faecalis Ef1497 MutM3 in two-compartment pharmacokinetic/pharmacodynamic model assessed as effect on bacterial count at 200 mg, bid administered as 0.5 hr infusion; assay type: functional; in short: as §1
# Enterococcus faecalis [8] = experiment: Bactericidal activity against 48 hrs peripheral compartment culture samples of Enterococcus faecalis Ef1497 MutM3 in two-compartment pharmacokinetic/pharmacodynamic model assessed as effect on bacterial count at 600 mg, bid administered as 0.5 hr infusion; assay type: functional; in short: as §1
# Staphylococcus aureus [9] = experiment: Bactericidal activity against 12.5 hrs peripheral compartment culture samples of Staphylococcus aureus RN4220 in two-compartment pharmacokinetic/pharmacodynamic model assessed as effect on bacterial count at 600 mg, bid administered as 0.5 hr infusion; assay type: functional; in short: as §1
# [10] = Elimination half-life in healthy human at 600 mg, iv, bid administered as 0.5 hr infusion; assay type: ADME, organism-based; details: in vivo, read-out: beta t1/2 (converted)
# [11] = Cmax in two-compartment pharmacokinetic/pharmacodynamic model at 800 mg, bid administered as 0.5 hrs infusion; assay type: ADME, organism-based; parameters: dose 800 mg; details: iv
# [12] = Tmax in two-compartment pharmacokinetic/pharmacodynamic model at 800 mg, bid administered as 0.5 hr infusion over 24 hrs; assay type: ADME, organism-based; details: iv
# [13] = Residual concentration at the end of the administration interval in two-compartment pharmacokinetic/pharmacodynamic model at 800 mg, bid administered as 0.5 hrs infusion; assay type: ADME; details: iv, read-out: Drug uptake
# Enterococcus faecalis [14] = experiment: Bactericidal activity against 48 hrs peripheral compartment culture samples of Enterococcus faecalis ATCC 29212 in two-compartment pharmacokinetic/pharmacodynamic model assessed as effect on bacterial count at 600 mg, bid for every 12 hrs administered as 0.5 hrs infusion; assay type: functional; in short: as §1
# Enterococcus faecalis [15] = experiment: Bactericidal activity against 12.5 hrs peripheral compartment culture samples of Enterococcus faecalis Ef1497 MutM3 in two-compartment pharmacokinetic/pharmacodynamic model assessed as effect on bacterial count at 200 mg, bid administered as 0.5 hr infusion; assay type: functional; in short: as §1
# Enterococcus faecalis [16] = experiment: Bactericidal activity against 48 hrs peripheral compartment culture samples of Enterococcus faecalis ATCC 29212 in two-compartment pharmacokinetic/pharmacodynamic model assessed as effect on bacterial count at 200 mg, bid administered as 0.5 hr infusion; assay type: functional; in short: as §1
# Enterococcus faecalis [17] = experiment: Bactericidal activity against 13 hrs peripheral compartment culture samples of Enterococcus faecalis Ef1497 in two-compartment pharmacokinetic/pharmacodynamic model assessed as effect on bacterial count at 600 mg, bid administered as 0.5 hr infusion; assay type: functional; in short: as §1
# Enterococcus faecalis [18] = experiment: Bactericidal activity against 13 hrs peripheral compartment culture samples of Enterococcus faecalis ATCC 29212 in two-compartment pharmacokinetic/pharmacodynamic model assessed as effect on bacterial count at 200 mg, bid administered as 0.5 hr infusion; assay type: functional; in short: as §1
# in vitro [19] = details: two-compartment pharmacokinetic/pharmacodynamic model, iv, 600 mg
# [20] = Cmax in healthy human at 600 mg, iv, bid administered as 0.5 hr infusion; assay type: ADME, organism-based; parameters: dose 600 mg, route intravenous; details: in vivo
# Staphylococcus aureus [21] = experiment: Bactericidal activity against 48 hrs peripheral compartment culture samples of Staphylococcus aureus RN4220 in two-compartment pharmacokinetic/pharmacodynamic model assessed as effect on bacterial count at 600 mg, bid administered as 0.5 hr infusion; assay type: functional
# In short: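 An 18-h culture was concentrated 50-fold by centrifugation and injected into the peripheral compartment 3 h before first sampling, giving about 10^9 CFU/ml exponential growth. Linezolid was simulated as a 0.5-h infusion every 12 h. Samples taken from 0 to 48 h were counted by dilution plating on MH agar; the first 10-fold dilution was not plated (detection limit 2–3 log10 CFU/ml). Effect was expressed as Δlog CFU/ml from treatment start. Run in duplicate.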
# Enterococcus faecalis [22] = experiment: T>MIC in Enterococcus faecalis Ef1497 MutM3 in two-compartment pharmacokinetic/pharmacodynamic model at 200 mg, bid administered as 0.5 hr infusion for 2 days; assay type: functional
# [23] = AUC in two-compartment pharmacokinetic/pharmacodynamic model at 800 mg, bid administered as 0.5 hr infusion over 24 hrs; assay type: ADME; parameters: time < 24 hr, dose 800 mg; details: in vivo, iv
# Enterococcus faecalis [24] = experiment: Bactericidal activity against 1 hr peripheral compartment culture samples of Enterococcus faecalis ATCC 29212 in two-compartment pharmacokinetic/pharmacodynamic model assessed as effect on bacterial count at 200 mg, bid administered as 0.5 hr infusion; assay type: functional; in short: as §2
# Enterococcus faecalis [25] = experiment: T>MIC in Enterococcus faecalis Ef1497 in two-compartment pharmacokinetic/pharmacodynamic model at 600 mg, bid administered as 0.5 hr infusion for 2 days; assay type: functional
# Staphylococcus aureus [26] = experiment: Bactericidal activity against 0.5 hrs peripheral compartment culture samples of Staphylococcus aureus RN4220 in two-compartment pharmacokinetic/pharmacodynamic model assessed as effect on bacterial count at 600 mg, bid administered as 0.5 hr infusion; assay type: functional; in short: as §2
# Enterococcus faecalis [27] = experiment: Bactericidal activity against 2 hrs peripheral compartment culture samples of Enterococcus faecalis ATCC 29212 in two-compartment pharmacokinetic/pharmacodynamic model assessed as effect on bacterial count at 600 mg, bid administered as 0.5 hr infusion; assay type: functional; in short: as §1
smiles,measurement,setting,value
CC(=O)NC[C@H]1CN(c2ccc(N3CCOCC3)c(F)c2)C(=O)O1 [LINEZOLID],Drug uptake,[1],1.26 µg/mL
same,Tmax,[2],0.5 h
same,log10CFU/ml,Enterococcus faecalis [3],-0.05
same,AUC at 0.5 h,[4],43000 ng·h/mL
same,half-life at 0.5 h,in vitro [5],6.72 h
same,log10CFU/ml,Enterococcus faecalis [6],0.02
same,half-life,in vivo,6.18 h
same,log10CFU/ml,Enterococcus faecalis [7],0.41
same,log10CFU/ml,Enterococcus faecalis [8],0.45
same,log10CFU/ml,Staphylococcus aureus [9],-0.26
same,half-life,[10],5.1 h
same,Cmax,[11],19200 ng/mL
same,Tmax,[12],0.5 h
same,concentration at 0.5 h,[13],1150 ng/mL
same,log10CFU/ml,Enterococcus faecalis [14],0.53
same,log10CFU/ml,Enterococcus faecalis [15],0.23
same,log10CFU/ml,Enterococcus faecalis [16],1.23
same,log10CFU/ml,Enterococcus faecalis [17],0.09
same,log10CFU/ml,Enterococcus faecalis [18],0.28
same,half-life at 0.5 h,in vitro [19],6.54 h
same,Cmax,[20],14100 ng/mL
same,log10CFU/ml,Staphylococcus aureus [21],0.32
same,fT>MIC,Enterococcus faecalis [22],0%
same,AUC at 24 h,[23],47700 ng·h/mL
same,log10CFU/ml,Enterococcus faecalis [24],0.14
same,fT>MIC,Enterococcus faecalis [25],69%
same,log10CFU/ml,Staphylococcus aureus [26],-0.04
same,log10CFU/ml,Enterococcus faecalis [27],-0.08
